Data published in ChEMBL document CHEMBL4385626, “SAR optimization studies on modified salicylamides as a potential treatment for acute myeloid leukemia through inhibition of the CREB pathway” (Bioorg Med Chem Lett, 2019).
Calls of active or inactive are those of the source. The calls are words filed in the database; no cut-off is given here.

What was measured:
NALM-6 = assay: Cytotoxicity against human NALM6 cells incubated for 3 days by CellTiter-Glo luminescent assay; type: functional, cell-based; conditions: NALM-6, 72 h
Method in brief: (§1)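 CellTiter-Glo viability read-out on leukemia cell lines. IC50 reported as the average of triplicates.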

HL-60 = assay: Cytotoxicity against human HL60 cells incubated for 3 days by CellTiter-Glo luminescent assay; type: functional, cell-based; conditions: HL-60, 72 h; method in brief: as §1
KG-1 = assay: Cytotoxicity against human KG1 cells incubated for 3 days by CellTiter-Glo luminescent assay; type: functional, cell-based; conditions: KG-1, 72 h; method in brief: as §1
Jurkat = assay: Cytotoxicity against human Jurkat cells incubated for 3 days by CellTiter-Glo luminescent assay; type: functional, cell-based; conditions: 72 h; method in brief: as §1
[1] = Inhibition of KIX-RLucC fused CBP (unknown origin) binding to KID-RLucN fused CREB (unknown origin) transfected in human HEK293 cells preincubated with compound 30 mins before forskolin addition and measured after 90 mins in presence of coelenterazine by split Renilla luciferase complementation assay
Bone marrow cell = assay: Cytotoxicity against human bone marrow cells incubated for 3 days by CellTiter-Glo luminescent assay; type: cell-based; conditions: 72 h
[2] = Metabolic stability in human liver microsomes assessed as half life in presence of NADPH by LC-MS/MS analysis; type: ADME, Microsome
[3] = Metabolic stability in mouse liver microsomes assessed as half life in presence of NADPH by LC-MS/MS analysis; type: ADME, Microsome
Homo sapiens = species: Homo sapiens; assay: Inhibition of CBP KIX domain (unknown origin) binding to BODIPY-labeled phosphorylated CREB KID domain (unknown origin) interaction pre-incubated for 30 mins by fluorescence polarization assay
Method in brief: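 Fluorescence polarization with BODIPY-labeled phosphorylated CREB KID domain and the CBP KIX domain. Polarization reports the degree of KIX-KID binding.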

Row | IC50 [1] | half-life [2] | half-life [3] | inhibition (Homo sapiens) | SMILES | IC50 (NALM-6) | IC50 (HL-60) | IC50 (KG-1) | IC50 (Jurkat) | IC50 (Bone marrow cell)
1 |  |  |  |  | O=C(Nc1ccc(OC(F)(F)F)cc1Cl)c1cc(Cl)ccc1O | 1350 nM | 650 nM | 620 nM | 880 nM | 
2 |  |  |  |  | O=C(Nc1ccc(C(F)(F)F)cc1)c1cc(Br)c(F)cc1O | 1300 nM | 450 nM | 820 nM | 880 nM | 
3 | > 7000 nM |  |  |  | N#Cc1ccc(C(=O)Nc2cc3ccccc3cc2O)cc1 |  | > 10000 nM | > 10000 nM |  | 
4 |  |  |  |  | N#Cc1ccc(NC(=O)c2ccc3cccnc3c2O)c(Cl)c1 | 420 nM | 910 nM | 3670 nM | 550 nM | 
5 |  |  |  |  | N#Cc1ccc(NC(=O)c2ccc3cccnc3c2O)c(F)c1 | 370 nM | 730 nM | 3260 nM | 420 nM | 
6 |  |  |  |  | O=C(Nc1cc(C(F)(F)F)cc(C(F)(F)F)c1)c1cc(Cl)c(F)cc1O | 2130 nM | 430 nM | 470 nM | 730 nM | 
7 | > 7000 nM |  |  |  | COc1cccc(O)c1C(=O)Nc1ccc(C#N)cc1 |  | > 10000 nM | > 10000 nM |  | 
8 |  |  |  |  | O=C(Nc1ccc(Cl)c(Cl)c1)c1cc(F)ccc1O | 1370 nM | 660 nM | 760 nM | 670 nM | 
9 | 4030 nM | 44.9 min | 5.5 min |  | N#Cc1ccc(NC(=O)c2cc3ccccc3cc2O)cc1 |  | 1580 nM |  |  | > 10000 nM
10 |  |  |  |  | O=C(Nc1ccc(C(F)(F)F)cc1)c1cc(Br)ccc1O | 1090 nM | 580 nM | 610 nM | 620 nM | 
11 |  |  |  |  | O=C(Nc1ccc(C(F)(F)F)cc1)c1cc(Cl)ccc1O | 1210 nM | 510 nM | 740 nM | 710 nM | 
12 |  |  |  |  | O=C(Nc1ccc(Cl)c(Br)c1)c1cc(Cl)ccc1O | 3070 nM | 780 nM | 680 nM | 1350 nM | 
13 |  |  |  |  | O=C(Nc1cc(C(F)(F)F)cc(C(F)(F)F)c1)c1ccc(-c2ccccc2)cc1O | 1580 nM | 1140 nM | 860 nM | 1240 nM | 
14 |  |  |  |  | O=C(Nc1ccc(C(F)(F)F)cc1)c1cc(F)ccc1O | 2090 nM | 490 nM | 1700 nM | 580 nM | 
15 | 3990 nM |  |  |  | N#Cc1ccc(NC(=O)c2cc(Cl)ccc2O)cc1 |  | 700 nM | 1860 nM |  | 
16 | 1240 nM | 52 min | 29.1 min | Active | O=C(Nc1cc(C(F)(F)F)cc(C(F)(F)F)c1)c1cc(Br)ccc1O | 590 nM | 290 nM | 300 nM | 350 nM | > 10000 nM
17 | > 7000 nM |  |  |  | COc1ccc(O)c(C(=O)Nc2ccc(C#N)cc2)c1 |  | > 10000 nM | > 10000 nM |  | 
18 |  |  |  |  | O=C(Nc1cccc(OC(F)(F)F)c1)c1cc(F)ccc1O | 1370 nM | 730 nM | 830 nM | 700 nM | 
19 |  |  |  |  | O=C(Nc1ccc(Cl)cc1Cl)c1ccc2cccnc2c1O | 450 nM | 610 nM | 3560 nM | 430 nM | 
20 |  |  |  |  | Cc1cc(C#N)ccc1NC(=O)c1ccc2cccnc2c1O | 230 nM | 710 nM | 3240 nM | 270 nM | 
21 |  |  |  |  | O=C(Nc1ccc(OC(F)(F)F)cc1)c1cc(F)ccc1O | 1210 nM | 850 nM | 780 nM | 810 nM | 
22 |  |  |  |  | O=C(Nc1ccc(OC(F)(F)F)c(Cl)c1)c1cc(Cl)ccc1O | 1050 nM | 450 nM | 460 nM | 840 nM | 
23 |  |  |  |  | O=C(Nc1ccc(OC(F)(F)F)c(Cl)c1)c1cc(F)ccc1O | 1000 nM | 550 nM | 370 nM | 700 nM | 
24 |  |  |  |  | O=C(Nc1ccc(C(F)(F)F)cc1)c1ccc(F)cc1O | 1530 nM | 680 nM | 740 nM | 800 nM | 
25 |  |  |  |  | N#Cc1ccc(NC(=O)c2cc(Br)c3cccnc3c2O)cc1 | 210 nM | 330 nM |  | 230 nM | 
26 |  |  |  |  | O=C(Nc1ccc(C(F)(F)F)cc1)c1ccc2cccnc2c1O | 380 nM | 680 nM | 3510 nM | 550 nM | 
27 |  |  |  |  | O=C(Nc1ccc(Cl)c(C(F)(F)F)c1)c1cc(F)ccc1O | 970 nM | 600 nM | 540 nM | 530 nM | 
